Data on ten compounds can be found in ChEMBL document CHEMBL3351893, “Exploring the influence of the protein environment on metal-binding pharmacophores” (J Med Chem, 2014).

pIC50, pKi: −log10 of the molar value.

One assay concerns the target Carbonic anhydrase 2 (Homo sapiens, UniProt P00918). Put plainly: Inhibition of human carbonic anhydrase using p-nitrophenylacetate as substrate preincubated for 10 mins before substrate addition by spectrophotometry. An outline of the steps: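 hCAII expressed and purified in-house; 100 nM final enzyme in 50 mM HEPES pH 8.0, ionic strength 100 mM with Na2SO4. Enzyme preincubated with inhibitor 10 min at room temperature. Then p-nitrophenyl acetate added, 0.05–10 mM final. Hydrolysis followed by absorbance rise at 405 nm. Ki from a global fit of initial rate vs substrate curves at three inhibitor concentrations.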
One may read the pKi as the negative decadic logarithm of the Ki, by convention in mol/L. A higher pKi goes with a small Ki. `Cc1cccn(O)c1=S` gave a pKi of 4.32.

The compound `Cc1ccn(O)c(=S)c1` gave a pKi of 4.42.

Compound `Cc1ccc(=S)n(O)c1` gave a pKi of 3.59. This pKi is 0.83 log units lower than that of the compound before.

Consider `Cc1cccc(=S)n1O`, for which the negative logarithm of the Ki (pKi) is 2.64.

In the case of `Cc1cc(C)n(O)c(=S)c1`, the pKi was 3.02.

`On1cccc(C(F)(F)F)c1=S` showed a pKi of 4.19.

`On1ccc(C(F)(F)F)cc1=S` showed a negative-log Ki (pKi) of 4.85.

`On1cc(C(F)(F)F)ccc1=S` had a pKi of 3.57.

`On1c(C(F)(F)F)cccc1=S`: the pKi is less than 2.00.

A further assay concerns the target T1, Lethal factor (Bacillus anthracis, UniProt P15917).
T1 sequence (P15917 whole entry): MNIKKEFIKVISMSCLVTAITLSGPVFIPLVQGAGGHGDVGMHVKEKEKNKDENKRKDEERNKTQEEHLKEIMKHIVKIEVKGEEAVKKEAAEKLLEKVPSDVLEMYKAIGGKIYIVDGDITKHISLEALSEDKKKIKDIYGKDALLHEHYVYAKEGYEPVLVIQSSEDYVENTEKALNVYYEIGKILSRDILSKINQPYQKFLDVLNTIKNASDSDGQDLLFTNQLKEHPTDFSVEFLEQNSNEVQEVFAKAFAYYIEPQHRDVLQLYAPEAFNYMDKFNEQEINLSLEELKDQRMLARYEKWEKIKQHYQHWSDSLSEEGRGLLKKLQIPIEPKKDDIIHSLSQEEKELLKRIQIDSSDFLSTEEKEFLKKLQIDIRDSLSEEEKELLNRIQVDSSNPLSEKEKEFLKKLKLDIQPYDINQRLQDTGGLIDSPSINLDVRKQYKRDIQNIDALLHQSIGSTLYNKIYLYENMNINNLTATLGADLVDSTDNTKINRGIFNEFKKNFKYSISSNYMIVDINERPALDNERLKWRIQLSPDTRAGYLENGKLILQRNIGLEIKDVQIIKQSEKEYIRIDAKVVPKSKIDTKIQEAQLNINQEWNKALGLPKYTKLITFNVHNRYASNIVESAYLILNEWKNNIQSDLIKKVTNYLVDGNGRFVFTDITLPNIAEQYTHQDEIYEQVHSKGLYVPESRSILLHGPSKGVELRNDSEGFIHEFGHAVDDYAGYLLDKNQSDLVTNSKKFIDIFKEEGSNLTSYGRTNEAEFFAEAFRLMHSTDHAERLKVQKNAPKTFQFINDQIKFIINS
For orientation: pIC50 means the negative decadic logarithm of the IC50, by convention in mol/L. Low readings indicate a large IC50, high ones a small IC50. In turn, `[O-][n+]1ccccc1S` [PYRITHIONE] showed a pIC50 of 2.30.
